High-throughput results: PubChem BioAssay, several laboratories
Only some compounds are listed: those with a hit (about 2.2% of all), similar ones and a draw of the others.
RBBP9 inhibitor = human RBBP9 inhibitors, primary screen, biochemical, fluorescence polarization, FP-Rh probe, HTS. hit rate 0.2% among 220,000. AID 1515, 2009. inhibition, % at 7.94 µM. recombinant RBBP9;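 active = inhibition above the campaign mean of all tested compounds plus 3 SD, cut at about 14% in these data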
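System: RBBP9 protein | Quantity: 2.5 µM RBBP9 dispensing solution, before mixing | Reagent: FP-Rh probe, 375 nM dispensing solution | Timing: Enzyme-compound preincubation 30 min, then probe labeling 45 min, 25 °C | Measured by: Fluorescence polarization | Read-out: % inhibition | Replication: One well per compound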
Arbovirus anti = antivirals against arbovirus infection, primary screen, cell-based, full library, 10K replicate subset. arbovirus infection cell-based antiviral screen. inhibition, % at 10 µM. AID 1251, 2008. hit rate 0.37% among 200,000; in the data active = inhibition above about 30%
DTT redox prof = compounds producing H2O2 with reducing agent – biochemical, NIH compound library profiling, artefact control for MLSCN library redox annotation, primary screen | DTT-dependent redox cycling H2O2, phenol red/HRP absorbance; 100% = 100 µM peroxide control, 0% = buffer | activation, % at 10 µM | hit rate 0.03% among 200,000;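 active = activation of at least 50% relative to the plate's high and low controls in the primary single-dose screen; inactive = activation below 50%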;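 note: compound incubated with DTT at 0.8 mM final as the reducing agent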
PKD1 kinase inh = inhibitors of human PKD1 kinase, biochemical, fluorescence polarization; inhibition, % (no concentration beside the values); Serine/threonine-protein kinase D1 (Homo sapiens), Q15139; AID 797, 2007; PKD1 kinase fluorescence polarization assay; hit rate 0.056% among 200,000; in the data active = inhibition above about 50%
p97 inhibitor = inhibitors of human p97 ATPase, primary screen, biochemical; recombinant p97 ATPase, Kinase-Glo ATP luminescence, 3 h; Transitional endoplasmic reticulum ATPase (Homo sapiens), P55072; inhibition, % at 8 µM; hit rate 0.42% among 220,000; in the data active = inhibition above about 15%
Wee1 degr inh = Wee1 degradation inhibitors, primary screen, cell-based, HeLa, Wee1K328M-luciferase, luminescence; reporter increase, % at 5 µM; Wee1-like protein kinase (Homo sapiens), P30291; HeLa Luc-Wee1K328M stability; 100% = proteasome inhibitor MG132 effect; AID 1321, 2008; hit rate 1.2% among 220,000;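 active = activation above the mean of all tested compounds plus 3 SD, set per screening run, cut at about 8.8% in these data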;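 note: cells exposed to compound for 20 h before luminescence read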
Target sequence (P30291 whole entry K328M): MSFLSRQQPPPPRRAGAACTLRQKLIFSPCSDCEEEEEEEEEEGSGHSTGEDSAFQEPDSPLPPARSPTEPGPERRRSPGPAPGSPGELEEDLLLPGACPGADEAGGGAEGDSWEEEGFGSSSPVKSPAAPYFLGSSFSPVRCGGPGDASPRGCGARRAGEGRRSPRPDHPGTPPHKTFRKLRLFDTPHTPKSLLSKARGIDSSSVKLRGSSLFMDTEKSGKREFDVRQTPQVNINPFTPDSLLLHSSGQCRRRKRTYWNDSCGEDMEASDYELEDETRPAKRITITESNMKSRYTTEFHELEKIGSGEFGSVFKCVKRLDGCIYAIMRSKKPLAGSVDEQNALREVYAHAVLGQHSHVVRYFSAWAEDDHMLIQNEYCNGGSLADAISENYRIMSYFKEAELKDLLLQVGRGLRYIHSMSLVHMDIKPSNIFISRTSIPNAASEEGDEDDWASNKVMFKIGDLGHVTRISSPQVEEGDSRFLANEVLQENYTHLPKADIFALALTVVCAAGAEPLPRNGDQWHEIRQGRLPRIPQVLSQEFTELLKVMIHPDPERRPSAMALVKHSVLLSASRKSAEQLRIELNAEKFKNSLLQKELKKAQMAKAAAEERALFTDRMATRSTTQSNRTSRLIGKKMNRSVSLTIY
Redox H2O2 DR = redox cycling H2O2 generation, confirmed. shares compounds with DTT redox prof. DTT-dependent redox cycling H2O2, phenol red-HRP absorbance. EC50, µM. hit rate 40% among 60. AID 1234;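 active = EC50 under a set limit for hydrogen peroxide production with the reducing agent DTT present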
Wee1 stab conf = Wee1 degradation inhibitors, confirmation, cell-based, HeLa, Wee1K328M-luciferase, luminescence, triplicate | hit rate 4% among 1,100 | HeLa Luc-Wee1K328M degradation; vehicle 0%, proteasome-blocked wells 100% | activation, % at 5 µM | shares compounds with Wee1 degr inh; in the data active = activation above about 8.9%
p97 inh conf = p97 ATPase inhibitors, retest, confirmation, biochemical. recombinant p97 ATPase, Kinase-Glo ATP luminescence. shares compounds with p97 inhibitor. hit rate 44% among 760. inhibition, % at 8 µM;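 active = percent inhibition of p97 ATPase above a set limit, the primary screen's mean plus 3 SD, cut at about 15% in these data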
Numbers stand for hits; n = inactive; x = no result shown.

SMILES	RBBP9 inhibitor	Arbovirus anti	DTT redox prof	PKD1 kinase inh	p97 inhibitor	Wee1 degr inh	Wee1 stab conf	others
CC(=O)NS(=O)(=O)c1ccc(NC(=O)CSc2ccc(Cl)cc2)cc1	n	n	n	n	n	12.8	n
Cc1ccc(OCCC(=O)OCC(=O)Nc2cc(S(=O)(=O)N(C)C)ccc2C)cc1	n	n	n	n	n	n	x
CNC(=O)COc1ncnc2scc(-c3ccc(F)cc3)c12	n	n	n	n	n	11.7	n
BrC(/C=N/N1CCN(Cc2ccccc2)CC1)=C/c1ccccc1	n	x	x	x	n	23	n
O=[N+]([O-])c1ccc(COc2cccc(CNc3ccc(F)cc3)c2)cc1	n	n	n	n	n	15	n
O=C(CCC(=O)c1ccc(F)cc1)OC1CCOC1=O (stereo unspecified)	n	n	n	n	n	n	x
COCCSc1nnc(NC(=O)c2ccc(NC(C)=O)cc2)s1	n	n	n	n	n	14	n
CCCN(CCC)CCCNC(=O)CS(=O)Cc1nc(-c2ccc(OC)c(OC)c2)oc1C (stereo unspecified)	n	n	n	n	n	n	x
CCn1c2ccccc2n2c(=O)c(=O)n(CC(=O)Nc3ccc(C(C)C)cc3)nc12	n	n	n	n	n	n	x
Cc1ccc2c(c1)c1c(n2CC(O)Cn2nc(C)c(Br)c2C)CCCC1 (stereo unspecified)	n	n	n	n	n	n	x
COc1ccc(OCC(=O)NNC(=O)c2cccc(S(=O)(=O)N(C)C)c2)cc1	n	n	n	n	n	n	x
O=C(NCCc1ccccc1)c1cc(=O)[nH]c2ccccc12	n	n	n	n	n	11	n
CCOn1c(SCC)nc2ccccc2c1=O	n	n	n	n	n	n	x
CCOCC(=O)Nc1nc(C)cc(C)n1	n	n	n	n	n	11.1	n
CCOC(=O)c1c(C)[nH]c(NC(=O)N2CCOCC2)c1C	n	n	n	n	n	n	x
COC(=O)c1ccc(S(=O)(=O)NCc2ccccn2)n1C	n	x	x	x	n	n	x
O=S(=O)(c1ccc(N2CCCCCC2)nc1)N1CCCC1	n	n	n	n	n	13	n
O=C(NNC(=O)c1ccc(Cl)cc1Cl)Nc1ccccc1	n	n	n	n	n	n	x
CN(CCc1ccccn1)C(=S)Nc1ccc(Cl)c(Cl)c1	n	n	n	n	n	15	n
CCCCn1c(NC(=O)c2ccccc2Cl)c(C#N)c2nc3ccccc3nc21	n	n	311	n	29	n	x	Redox H2O2 DR=n;p97 inh conf=40
COc1ccccc1CNCC(=O)Nc1ccc(C(F)(F)F)cc1	n	x	x	x	n	11.9	n
Oc1ccccc1-n1nc2ccc3nonc3c2n1	n	x	x	x	n	n	x
CN(C)S(=O)(=O)N(CC(=O)N1CCOCC1)c1ccccc1	n	n	n	n	n	n	x
COc1cc(C)ccc1OCCCCOc1ccccc1C(C)=O	n	n	n	n	n	16	n
COc1ccc(CCNC(=O)C(C(=O)c2ccc(F)cc2)n2ccccc2=O)cc1OC (stereo unspecified)	n	n	n	n	n	n	x
SMILES	RBBP9 inhibitor	Arbovirus anti	DTT redox prof	PKD1 kinase inh	p97 inhibitor	Wee1 degr inh	Wee1 stab conf	others
CNCC(O)COc1ccccc1 (stereo unspecified)	n	n	n	n	n	n	x
CC(C)(C)C(=O)c1cnc(Nc2ccccc2Cl)s1	n	n	n	n	n	16	n
COc1cc(-c2nc3ccccn3c2/N=C/c2ccccc2)ccc1O	n	n	n	n	n	67.5	n
CCOc1cc2nc(-c3ccc(OC)c(OC)c3)nc(NCCCN3CCOCC3)c2cc1OC	n	n	n	n	n	n	x
CCC(C)NC(=O)CSc1nc2scc(-c3ccccc3)c2c(=O)[nH]1 (stereo unspecified)	n	n	n	n	n	n	x
NC(=O)c1csc(-c2ccncc2)n1	n	n	n	n	n	n	x
Oc1ccc(NCc2cccc(OCc3ccc(F)cc3)c2)cc1	n	n	n	n	n	n	x
CC(C)CNC(=O)CN(C1CCCCC1)S(=O)(=O)c1ccccc1	n	n	n	n	n	11.4	n
O=C(Nc1ccc(Cl)c(Cl)c1)Nc1nnc(CC2=CCCCC2)s1	n	n	n	n	n	n	x
CC(C)NC(=O)CSc1nnc(-c2ccc(S(=O)(=O)N3CCCC3)cc2)n1CC1CCCO1 (stereo unspecified)	n	n	n	n	n	n	x
Cc1cc(C)n2nc(C(=O)Nc3cccnc3)nc2n1	n	n	n	n	n	12.7	n
CC1CC(C)CN(CC(=O)NC(c2ccccc2)c2ccccc2)C1 (stereo unspecified)	n	n	n	n	n	12	n
CCCc1nc2c(=O)n(C)c(=O)nc-2n(C)n1	n	n	128	n	32	n	x	Redox H2O2 DR=1.5;p97 inh conf=29
CSCCC(NC(=O)C1CCC(C)CC1)C(=O)NCCN1CCC(C)CC1 (stereo unspecified)	n	n	n	n	n	n	x
O=C(Nc1ccc(-c2ccc3nncn3n2)cc1)c1ccc(Br)o1	n	n	n	n	n	n	x
COc1ccc(-c2nc(-c3ccc4c(c3)OCO4)[nH]c2-c2ccc(OC)cc2)cc1	n	n	n	n	n	13.1	n
Cc1ccc(NC(=O)C(=O)NCc2ccncc2)cc1	n	n	n	n	n	n	x
COc1ccc(OCCn2c(=O)sc3ccccc32)cc1	n	n	n	n	n	13	n
Cc1cccc(Nc2nc(N)nc(CCl)n2)c1	n	x	x	x	n	n	x
Cc1cccc(NC(=O)c2cnc3ccccn3c2=O)c1	n	n	n	n	n	n	x
NC(=O)[C@@H]1CCCNc2c(I)cc([N+](=O)[O-])cc2C(=O)N[C@@H](CO)C(=O)N[C@@H](Cc2ccc(O)cc2)C(=O)N1	n	n	n	n	n	n	x
COc1ccc(-c2nc(CCl)cs2)cc1	n	n	n	n	n	12	n
